# Measurements collected from several papers.
# Each line is one published result; the experiments were not run side by side.
# Target: MAP kinase-interacting serine/threonine-protein kinase 1 (MKNK1, Homo sapiens, UniProt Q9BUB5)
Structure (SMILES),test,conditions,measurement,value
N#Cc1ccc(NC(=O)Nc2ccccc2)cc1,"cell-free assay, competition with immobilised ligand",25 µM,remaining binding,75%
CC(C)S(=O)(=O)c1ccc2nccc(Nc3ccc4sc(C5CCCC5)nc4c3)c2c1,"enzyme activity, inhibitor",1 µM,activity vs control,106%
C#Cc1cc(-c2cc(Nc3nc(N[C@@H](C)c4ccc(F)cn4)ncc3Cl)n[nH]2)ccc1C=O,"enzyme activity, inhibitor",0.2 µM,inhibition,9.43%
COc1ccc2oc(-c3ccc4nc(N)oc4c3)c/c(=N\c3ccccc3NC(=O)CCN)c2c1,binding,1 µM,remaining binding,107%
C#Cc1cnc(Nc2ccnc(CO)c2)nc1Nc1ccccc1S(C)(=O)=NC#N (centres unmarked),cell-free assay,1 µM,remaining signal,100%
C1=C/COCc2cc(ccc2OCCN2CCCC2)Nc2nccc(n2)-c2cccc(c2)COC/1,binding,0.1 µM,remaining binding,78%
CC#CC(=O)N1CCC[C@H]1c1nc(-c2ccc(C(=O)Nc3ccccn3)cc2)c2c(N)nccn12,"enzyme activity, inhibitor",1 µM,inhibition,0%
Cc1ccc(NC(=O)c2ccnc(C(F)(F)F)c2)cc1-c1cc(OCCO)nc(N2CCOCC2)c1,"binding, competition with immobilised ligand",1 µM,remaining binding,85%
CO[C@@H]1[C@H](N(C)C(=O)c2ccccc2)C[C@H]2O[C@]1(C)n1c3ccccc3c3c4c(c5c6ccccc6n2c5c31)C(=O)NC4,"enzyme activity, inhibitor",1 µM,inhibition,20%
CCCCC(=O)Nc1ccc(-c2ccc3ncn(CCC)c(=O)c3c2)cn1,"binding, competition with immobilised ligand",0.5 µM,remaining binding,100%
CN1CCN(C(=O)c2ccc(NC(=O)Nc3ccc(N(C)c4ccnc(Nc5ccc(CS(C)(=O)=O)cc5)n4)cc3)cc2)CC1,"binding, competition with immobilised ligand",1 µM,remaining binding,65%
